Measurements: ChEMBL document CHEMBL1921714, “Discovery of aminobenzyloxyarylamides as κ opioid receptor selective antagonists: application to preclinical development of a κ opioid receptor antagonist receptor occupancy tracer” (J Med Chem, 2011)
Active and inactive are the calls of the source. The calls are words filed in the database; no cut-off is given here.

Assays:
[1] = target: T1, Kappa-type opioid receptor (Homo sapiens, UniProt P41145); test: Antagonist activity at human opioid kappa receptor expressed in CHO cells assessed as inhibition of U69593-induced [35S]GTP-gamma-S binding after 4 hrs by scintillation counting; type: functional, cell-based
Striatum [2] = test: Drug uptake in rat striatum at 3 ug/kg, iv pretreated 1 hr with 3-Fluoro-4-[4-[[ (2S)-2-(3-fluorophenyl)pyrrolidin-1-yl]methyl]- phenoxy]benzamide measured after 40 mins by LC/MS-MS analysis; type: ADME, organism-based; details: in vivo, 0.003 mg/kg
Method in brief: (§1)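 Rats were pretreated 1 h with the κ antagonist at a range of doses, then given tracer at 3 ug/kg iv. Brains were taken 40 min after tracer. Striatum and cerebellum were extracted in acetonitrile/0.1% formic acid and tracer levels quantified by LC/MS/MS.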

Mu-type opioid receptor [3] = target: T2, Mu-type opioid receptor (Homo sapiens, UniProt P35372); test: Displacement of [3H]diprenorphine from human opioid mu receptor expressed in CHO cells after 120 mins by scintillation counting; type: cell-based
Method in brief: (§2)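 11-point curves, 0.01 nM–1 μM final. 120 min at 22 °C, then filtration and scintillation counting. Nonspecific binding set by 10 μM naltrexone. Four-parameter IC50; Ki by Cheng–Prusoff.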

Striatum [4] = test: Drug uptake in rat striatum at 3 ug/kg, iv measured after 40 mins by LC/MS-MS analysis; type: ADME, organism-based; details: in vivo, 0.003 mg/kg
Method in brief: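 Groups of four rats received a single iv tracer dose and were killed 20 or 40 min later. Striatum was weighed, homogenized in 4 volumes acetonitrile/0.1% formic acid and centrifuged. The supernatant was diluted and analysed by LC/MS/MS against standards spiked into naive rat brain. %SUV = tissue amount/injected dose × 100.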

CHO [5] = test: Selectivity ratio of Ki for human opioid mu receptor expressed in CHO cells to Ki for human opioid kappa receptor expressed in CHO cells; type: cell-based
Cerebellum = test: Drug uptake in rat cerebellum at 3 ug/kg, iv pretreated 1 hr with 3-Fluoro-4-[4-[[ (2S)-2-(3-fluorophenyl)pyrrolidin-1-yl]methyl]- phenoxy]benzamide measured after 40 mins by LC/MS-MS analysis; type: ADME, organism-based; details: in vivo, 0.003 mg/kg; method in brief: as §1
[6] = target: T3, Delta-type opioid receptor (Homo sapiens, UniProt P41143); test: Agonist activity at human opioid delta receptor expressed in HEK293 cells assessed as stimulation of [35S]-GTPgammaS binding at 10 uM; type: functional, cell-based
Method in brief: (§3)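 Agonist mode: membranes from CHO (κ, μ) or HEK293 (δ) cells expressing cloned human receptors, no agonist added, tested at up to 10 μM. [35S]GTP-γ-S (0.5 nM final) binding in HEPES pH 7.4, MgCl2, NaCl, EDTA, DTT, 200 μM GDP. Read by WGA SPA beads after 2 h (δ) or 4 h (κ, μ) at room temperature, then 4 °C overnight.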

[7] = target: T3, Delta-type opioid receptor; test: Displacement of [3H]diprenorphine from human opioid delta receptor expressed in HEK293 cells after 120 mins by scintillation counting; type: cell-based; method in brief: as §2
Mu-type opioid receptor [8] = target: T2, Mu-type opioid receptor; test: Antagonist activity at human opioid mu receptor expressed in CHO cells assessed as inhibition of DAMGO-induced [35S]GTP-gamma-S binding after 4 hrs by scintillation counting; type: functional, cell-based
HEK293 [9] = test: Selectivity ratio of Kb for human opioid delta receptor expressed in HEK293 cells to Kb for human opioid kappa receptor expressed in CHO cells; type: cell-based
Method in brief: (§4)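 Kb ratios from antagonist [35S]GTP-γ-S SPA on CHO (κ, μ) or HEK293 (δ) membranes. Agonists at about 80% maximal: U69,593 300 nM (κ), DAMGO 1 μM (μ), DPDPE 30 nM (δ). 11-point curves, top 1 or 10 μM. Nonspecific binding: NorBNI, naltrexone or naltriben, each 10 μM. Kb = IC50/(1+D/EC50); geometric means with SEM.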

[10] = target: T1, Kappa-type opioid receptor; test: Agonist activity at human opioid kappa receptor expressed in CHO cells assessed as stimulation of [35S]-GTPgammaS binding at 10 uM; type: functional, cell-based; method in brief: as §3
Nucleic Acid = test: Ratio of drug uptake in striatum to cerebellum in rat at 3 ug/kg, iv measured after 40 mins by LC/MS/MS analysis; type: ADME, organism-based; details: in vivo, 0.003 mg/kg
Method in brief: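 Groups of four rats were given iv tracer and killed 20 or 40 min after dosing. Striatum (total binding) and cerebellum (nonspecific, null region) were extracted in acetonitrile/0.1% formic acid and quantified by LC/MS/MS. Binding potential was calculated as (striatum/cerebellum concentration) − 1.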

CHO [11] = test: Selectivity ratio of Kb for human opioid mu receptor expressed in CHO cells to Kb for human opioid kappa receptor expressed in CHO cells; type: cell-based; method in brief: as §4
[12] = target: T1, Kappa-type opioid receptor; test: Displacement of [3H]diprenorphine from human opioid kappa receptor expressed in CHO cells after 120 mins by scintillation counting; type: cell-based; method in brief: as §2
Mu-type opioid receptor [13] = target: T2, Mu-type opioid receptor; test: Agonist activity at human opioid mu receptor expressed in CHO cells assessed as stimulation of [35S]-GTPgammaS binding at 10 uM; type: functional, cell-based; method in brief: as §3
[14] = target: T3, Delta-type opioid receptor; test: Antagonist activity at human opioid delta receptor expressed in HEK293 cells assessed as inhibition of DPDPE-induced [35S]GTP-gamma-S binding after 4 hrs by scintillation counting; type: functional, cell-based
HEK293 [15] = test: Selectivity ratio of Ki for human opioid delta receptor expressed in HEK293 cells to Ki for human opioid kappa receptor expressed in CHO cells; type: cell-based

T2 sequence (P35372 whole entry): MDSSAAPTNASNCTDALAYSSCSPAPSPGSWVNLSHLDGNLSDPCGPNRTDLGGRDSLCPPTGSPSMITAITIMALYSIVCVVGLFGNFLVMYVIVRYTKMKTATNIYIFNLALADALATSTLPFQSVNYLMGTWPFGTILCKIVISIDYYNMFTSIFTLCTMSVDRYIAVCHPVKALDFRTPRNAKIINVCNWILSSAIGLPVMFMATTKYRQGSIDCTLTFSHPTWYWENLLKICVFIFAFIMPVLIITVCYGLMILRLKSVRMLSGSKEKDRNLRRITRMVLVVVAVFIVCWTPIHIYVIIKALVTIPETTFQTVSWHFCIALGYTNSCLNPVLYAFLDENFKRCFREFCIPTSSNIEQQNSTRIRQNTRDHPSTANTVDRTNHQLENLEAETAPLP
T3 sequence (P41143 whole entry): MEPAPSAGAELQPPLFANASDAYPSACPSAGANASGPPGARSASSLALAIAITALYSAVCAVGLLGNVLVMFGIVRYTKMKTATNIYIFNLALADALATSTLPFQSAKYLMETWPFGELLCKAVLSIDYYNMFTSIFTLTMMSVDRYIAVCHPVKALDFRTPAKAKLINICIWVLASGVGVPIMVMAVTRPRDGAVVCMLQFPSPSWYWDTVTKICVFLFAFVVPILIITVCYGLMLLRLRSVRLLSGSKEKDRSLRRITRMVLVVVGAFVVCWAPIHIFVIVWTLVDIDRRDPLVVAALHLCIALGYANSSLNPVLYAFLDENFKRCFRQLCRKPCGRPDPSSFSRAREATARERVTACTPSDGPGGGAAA
T1 sequence (P41145 whole entry): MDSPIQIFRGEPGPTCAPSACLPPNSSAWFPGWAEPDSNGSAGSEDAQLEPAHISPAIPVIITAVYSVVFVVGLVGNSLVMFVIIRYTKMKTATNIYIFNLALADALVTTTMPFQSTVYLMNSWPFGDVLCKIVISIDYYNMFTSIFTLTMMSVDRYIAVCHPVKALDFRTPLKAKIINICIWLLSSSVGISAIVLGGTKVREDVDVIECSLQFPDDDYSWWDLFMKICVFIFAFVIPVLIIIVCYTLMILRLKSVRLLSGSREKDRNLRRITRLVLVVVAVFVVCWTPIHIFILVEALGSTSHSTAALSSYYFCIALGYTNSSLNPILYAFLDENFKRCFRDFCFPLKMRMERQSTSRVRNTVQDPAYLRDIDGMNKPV

NC(=O)c1ccc(Oc2ccc(CN3CCC[C@H]3c3cccnc3)cc2)c(Cl)c1
Kb [1]: 0.632 nM
Drug uptake (Striatum [2]): Active
Ki (Mu-type opioid receptor [3]): 25.8 nM
SUV (Striatum [4]): 67%
Ratio Ki (CHO [5]): 36
Drug uptake (Cerebellum): Not Active
Activity [6]: inactive
Ki [7]: 153 nM
Kb (Mu-type opioid receptor [8]): 6.8 nM
Ratio (HEK293 [9]): 132
Activity [10]: inactive
Ratio (Nucleic Acid): 1.2
Ratio (CHO [11]): 11
Ki [12]: 0.722 nM
Activity (Mu-type opioid receptor [13]): inactive
Kb [14]: 83.3 nM
Ratio Ki (HEK293 [15]): 212
